Assay results as given in ChEMBL document CHEMBL1932972, “ent-Kaurane diterpenoids from Croton tonkinensis stimulate osteoblast differentiation” (J Nat Prod, 2011).
Activity calls are given as the source filed them.

What was measured:
[1] = tested on: C2C12; test: Induction of osteoblast differentiation in mouse C2C12 cells assessed as increase in ALP promoter activity at 10 uM measured 48 hrs by luciferase reporter gene analysis; assay type: functional, cell-based
In short: (§1)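 C2C12 cells seeded and grown 24 h, then transiently transfected (Ca3PO4 or Lipofectamine Plus) with ALP-, OC-, BSP- or OSE-luciferase reporter plus pCMV β-gal to normalise transfection efficiency. Treated at 10 μM. Luciferase read from cell lysates 48 h post-transfection; three independent experiments.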

[2] = tested on: C2C12; test: Induction of osteoblast differentiation in mouse C2C12 cells assessed as increase in osteoclacin promoter activity at 10 uM measured 48 hrs by luciferase reporter gene analysis; assay type: functional, cell-based; in short: as §1
[3] = tested on: C2C12; test: Induction of osteoblast differentiation in mouse C2C12 cells assessed as increase in of bone sialoprotein promoter activity at 10 uM measured 48 hrs by luciferase reporter gene analysis; assay type: functional, cell-based; in short: as §1
[4] = tested on: C2C12; test: Induction of osteoblast differentiation in mouse C2C12 cells assessed as increase in OSE promoter activity at 10 uM measured 48 hrs by luciferase reporter gene analysis; assay type: functional, cell-based; in short: as §1
[5] = tested on: C2C12; test: Induction of osteoblast differentiation in mouse C2C12 cells assessed as increase in ALP promoter activity measured 48 hrs by luciferase reporter gene analysis; assay type: functional, cell-based
In short: (§2)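 ALP- or OC-luciferase reporter transfected into C2C12 cells with pCMV β-gal control (Ca3PO4 or Lipofectamine Plus), after 24 h growth post-seeding. Dose-response at 1, 5 and 10 μM. Lysate luciferase activity measured 48 h later; three independent experiments.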

[6] = tested on: C2C12; test: Induction of osteoblast differentiation in mouse C2C12 cells assessed as increase in osteoclacin promoter activity measured 48 hrs by luciferase reporter gene analysis; assay type: functional, cell-based; in short: as §2
[7] = tested on: C2C12; test: Increase in ALP mRNA expression in mouse C2C12 cells by RT-PCR analysis; assay type: functional, cell-based
In short: (§3)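 C2C12 cells (DMEM, 20% FBS, 37 °C, 5% CO2) treated at 1, 5, 10 μM, with BMP2 as comparator. Total RNA extracted with TRIzol. cDNA made from 1 μg RNA using random primers. Semiquantitative RT-PCR for ALP and collagen type 1α with GAPDH reference, 28−30 cycles (94 °C 30 s, primer-specific annealing 30 s, 72 °C 30 s).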

[8] = tested on: C2C12; test: Increase in collagen type 1 alpha mRNA expression in mouse C2C12 cells by RT-PCR analysis; assay type: functional, cell-based; in short: as §3
[9] = tested on: C2C12; test: Induction of osteogenesis in mouse C2C12 cells assessed as increase in osteoblast differentiation-associated ALP level at 10 uM after 2 days in presence of 5 ng/mL BMP2

Measured: Activity

C=C1C[C@@]23CC[C@@H]4[C@@](C)(COC(C)=O)CCC[C@@]4(C)[C@@H]2CC[C@@H]1[C@H]3O
active: [1] | [2] | [3] | [4] | [5] Dose-dependent effect | [6] Dose-dependent effect | [7] Dose-dependent effect | [8] Dose-dependent effect | [9]

C=C1C[C@]23C[C@H]1CC[C@H]2[C@]1(C)CCC[C@](C)(COC(C)=O)[C@H]1C[C@H]3O
active: [1] | [2] | [3] | [4] | [5] Dose-dependent effect | [6] Dose-dependent effect | [9]

C=C1C[C@@]23CC[C@@H]4[C@@](C)(CO)CCC[C@@]4(C)[C@@H]2[C@@H](OC(C)=O)C[C@@H]1C3
active: [1] | [2] | [3] | [4] | [5] Dose-dependent effect | [6] Dose-dependent effect | [7] Dose-dependent effect | [8] Dose-dependent effect | [9]

C=C1C[C@@]23CC[C@@H]4[C@@](C)(COC(C)=O)CCC[C@@]4(C)[C@@H]2[C@H](O)C[C@@H]1C3
active: [1] | [2] | [3] | [4] | [5] Dose-dependent effect | [6] Dose-dependent effect | [7] Dose-dependent effect | [8] Dose-dependent effect | [9]
